Mdm2-MdmX inh: inhibitors of human Mdm2-MdmX association, primary screen, cell-based, luminescence, split luciferase, SaOS-2, uHTS; Protein Mdm4 (Homo sapiens) + E3 ubiquitin-protein ligase Mdm2 (Homo sapiens), …; SaOS-2 split-luciferase Mdm2/MdmX complementation; inhibition, % at 8 µM; actives 3% (n = 330,000); AID 485346, 2010;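 active means inhibition of at least 50% at 8 µM in the primary screen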
Target sequence (O15151 whole entry, looked up): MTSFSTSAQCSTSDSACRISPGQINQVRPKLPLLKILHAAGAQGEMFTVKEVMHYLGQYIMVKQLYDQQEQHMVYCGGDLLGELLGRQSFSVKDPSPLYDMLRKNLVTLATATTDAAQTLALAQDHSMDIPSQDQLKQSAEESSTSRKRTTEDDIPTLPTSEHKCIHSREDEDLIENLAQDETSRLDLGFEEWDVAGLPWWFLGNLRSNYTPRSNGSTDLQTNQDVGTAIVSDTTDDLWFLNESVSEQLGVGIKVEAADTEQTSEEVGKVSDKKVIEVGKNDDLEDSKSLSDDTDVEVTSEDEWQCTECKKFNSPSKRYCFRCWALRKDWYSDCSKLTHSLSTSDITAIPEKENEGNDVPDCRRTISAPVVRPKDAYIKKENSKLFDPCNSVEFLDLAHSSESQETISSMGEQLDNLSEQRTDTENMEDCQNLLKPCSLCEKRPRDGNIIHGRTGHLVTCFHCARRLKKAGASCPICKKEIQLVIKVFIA
Target sequence (Q00987 whole entry, looked up): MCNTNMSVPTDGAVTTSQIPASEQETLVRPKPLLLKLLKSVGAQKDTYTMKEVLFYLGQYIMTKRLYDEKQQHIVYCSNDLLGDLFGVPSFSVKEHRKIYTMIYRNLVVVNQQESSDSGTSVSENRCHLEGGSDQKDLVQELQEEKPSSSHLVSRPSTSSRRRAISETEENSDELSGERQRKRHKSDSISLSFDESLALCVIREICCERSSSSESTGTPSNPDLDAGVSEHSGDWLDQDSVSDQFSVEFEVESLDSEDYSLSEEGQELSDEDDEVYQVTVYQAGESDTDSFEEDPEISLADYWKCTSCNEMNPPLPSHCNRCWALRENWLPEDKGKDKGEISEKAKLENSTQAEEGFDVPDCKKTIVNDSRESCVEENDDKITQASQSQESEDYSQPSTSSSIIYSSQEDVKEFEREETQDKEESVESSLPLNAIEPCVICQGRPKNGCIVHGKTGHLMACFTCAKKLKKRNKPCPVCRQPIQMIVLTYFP
Calb FLC: C. albicans growth inhibition with fluconazole, primary screen, CaCi-2 strain, Alamar Blue fluorescence; growth inhibition, % (test concentration not listed); actives 0.57% (n = 300,000); C. albicans CaCi-2 (fluconazole-resistant clinical isolate) + fluconazole, 48 h;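 active means growth inhibition above about 58% in most replicates, limit read from the data, passing the limit was not always enough; inconclusive means exactly half the replicates above a set limit; inactive means most replicates below a set limit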;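 further: all wells also contain fluconazole at 8 µg/ml as a sub-toxic cotreatment; 0% = median of DMSO wells and 100% = median of geldanamycin control wells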
T cruzi repl: inhibitors of intracellular T. cruzi growth, primary screen, luminescence, NIH3T3 host cells | actives 1.4% (n = 300,000) | inhibition, % (no concentration beside the values) | T. cruzi beta-gal in NIH3T3, 90 h;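 active means mean inhibition across valid replicates above about 55%, limit read from the data; inconclusive means mean below that limit but half or more replicates reach it; inactive means mean below it, under half of replicates reach it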;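 further: signal also drops with host cell toxicity which is not excluded here; 0% = plate median of DMSO wells and 100% = zero luminescence signal; higher percent means less beta-gal luminescence so fewer parasites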
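compound dosing = single 50 nL compound addition per well in DMSO | material = NIH/3T3 host cells with β-galactosidase reporter T. cruzi | input = 5,000 host fibroblasts per well | timing = ≥90 h infection period, 3 h prior cell attachment | read-out basis = percent inhibition of parasite-derived β-gal signal | detection = GalScreen β-gal luminescence, detergent lysis, 60 min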
CSC inhib: cancer stem cell viability inhibitors, primary screen, luminescence; cancer stem cell-like cells viability; inhibition, % at 7.5 µM; actives 1.1% (n = 300,000); in the data active means inhibition above about 75%; inconclusive means no clear call, values can overlap the other calls; tested in HMLE shEcad cells
Beta apoptosis: inhibitors of cytokine-induced beta cell apoptosis, primary screen, luminescence | INS-1E cytokine-induced death, ATP luminescence, 48 h; percent of positive-control rescue, neutral wells zero | protection from apoptosis, % (concentration not given with the values) | actives 0.8% (n = 300,000);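 active means Every replicate reaches about 75%, or at least half do and their mean reaches it too, limit read from the data; inconclusive means At least half of replicates reach the limit but their mean does not; inactive means Under half of replicates reach the limit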;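 further: 0% = cytokine-treated negative control wells and 100% = positive control rescue; higher means more ATP so stronger rescue from cytokine killing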
SKKanGAS inh: S. pyogenes SKKanGAS growth inhibitors in kanamycin, primary screen, streptokinase expression inhibitor project, SKKanGAS strain, BacTiter-Glo luminescence; inhibition, % at 7.5 µM; 6 h; actives 1.3% (n = 300,000);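 active means mean replicate score, as percent of positive control median, at least 50; inconclusive means mean below 50 but one replicate at or above 50; inactive means mean and every replicate below 50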;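 further: strain carries kanamycin resistance gene driven by streptokinase promoter and grows in 40 µg/ml kanamycin; loss of luminescence reflects streptokinase promoter inhibition or plain growth inhibition; 0% = median of DMSO wells and 100% = positive control at its reference dose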
Mdm2 MdmX conf: Mdm2-MdmX complex disruptors, retested hits, confirmation, luminescence, single concentration | shares compounds with Mdm2-MdmX inh | Mdm2-MdmX binding, luminescent assay | inhibition, % at 8 µM | actives 55% (n = 10,000); in the data active means inhibition above about 40%
Full FLuc ctr: full-length luciferase signal inhibition, confirmation, counter-screen for Mdm2/MdmX interaction inhibitor project, cell-based, single concentration, SaOS-2. SaOS-2 full-length luciferase counterscreen, luminescence. actives 77% (n = 6,200). shares compounds with Mdm2-MdmX inh. AID 504607, 2011. inhibition, % at 8 µM;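 active means mean inhibition at 8 µM reaching about 37%, which flags the compound as non-specific, limit read from the data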;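 further: p53-null SaOS-2 cells with luciferase driven by a doxycycline-inducible promoter; compound on cells about two nights before reading with doxycycline added after day one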
An asterisk follows results filed as active. In the library only some 5.7% were active in any assay of this set; here they are far more common.

Screening O=C(NCc1nc(-c2ccc(C(F)(F)F)cc2)no1)Nc1ccc(OC(F)(F)F)cc1 returned Mdm2-MdmX inh 89*, Calb FLC 3, T cruzi repl 25, CSC inhib 109*, Beta apoptosis 0, SKKanGAS inh 24 and Mdm2 MdmX conf 28.
For O=C(Nc1cc(=O)[nH]c(=O)[nH]1)c1cc(Cl)ccc1Cl the results were Mdm2-MdmX inh 64*, Calb FLC -12, T cruzi repl -40, CSC inhib 50, Beta apoptosis 19, SKKanGAS inh -3, Mdm2 MdmX conf 56* and Full FLuc ctr 58*.
Screening COC(=O)c1cc(NC(=O)COC(=O)CN2C(=O)C3CC=CCC3C2=O)cc(C(=O)OC)c1 (stereo not drawn) returned Mdm2-MdmX inh 10.
For CCC(C)(C)C1CCC2(CC1)NC(=O)N(CC(=O)N1CCN(S(=O)(=O)c3cc(C)ccc3C)CC1)C2=O (stereo not drawn) the results were Mdm2-MdmX inh 82*, Calb FLC 16, T cruzi repl 32, CSC inhib 7, Beta apoptosis 29, SKKanGAS inh 6, Mdm2 MdmX conf 37 and Full FLuc ctr 89*.
For CCCCCC(=O)Nc1cc(S(=O)(=O)N2CCOCC2)ccc1N1CCCCC1 the results were Mdm2-MdmX inh 23, Calb FLC 10, T cruzi repl 15, CSC inhib -7, Beta apoptosis -2 and SKKanGAS inh -11.
For Cc1ccc2cc(CN(CC3CCCO3)C(=S)Nc3ccccc3)c(=O)[nH]c2c1C (stereo not drawn) the results were Mdm2-MdmX inh 85*, Calb FLC 13, T cruzi repl -26, CSC inhib 61, Beta apoptosis 9, SKKanGAS inh 2, Mdm2 MdmX conf 86* and Full FLuc ctr 35.
O=C(NC1CCCC1)c1ncn[nH]1 was read as Mdm2-MdmX inh -8, Calb FLC -12, T cruzi repl -14, CSC inhib -12, Beta apoptosis -6 and SKKanGAS inh 0.
`CCc1nnc(NC(=O)C2CCN(S(=O)(=O)c3ccc(C)cc3)CC2)s1` gave Mdm2-MdmX inh 53*, Calb FLC -2, T cruzi repl -4, CSC inhib 1, Beta apoptosis -7, SKKanGAS inh 31 and Mdm2 MdmX conf -2.
`CSc1nc(N)nc(N(C)C)n1` gave Mdm2-MdmX inh -17, Calb FLC 1, T cruzi repl -9, CSC inhib -8, Beta apoptosis -8 and SKKanGAS inh -5.
`CC(C)(C)C(=O)/C(=C\c1ccc([N+](=O)[O-])cc1)n1cncn1` gave Mdm2-MdmX inh 99*, Calb FLC 107*, T cruzi repl inconclusive, CSC inhib 119*, Beta apoptosis 112*, SKKanGAS inh -7, Mdm2 MdmX conf 100* and Full FLuc ctr 2.
Screening Cc1csc(SCC(=O)Nc2nc3ccccc3s2)n1 returned Mdm2-MdmX inh 5, Calb FLC -17, T cruzi repl 4, CSC inhib 1, Beta apoptosis 4 and SKKanGAS inh 1.
`O=C(ONC1=NCCCCC1)c1ccc(Cl)cc1` gave Mdm2-MdmX inh 70*, Calb FLC -5, T cruzi repl 10, CSC inhib 7, Beta apoptosis 1, SKKanGAS inh -7 and Mdm2 MdmX conf 19.
`Cc1cccnc1NCc1ccc(O)c2ncccc12` gave Mdm2-MdmX inh 57*, Calb FLC -27, T cruzi repl 47, CSC inhib 56, SKKanGAS inh 67* and Mdm2 MdmX conf 5.
CCCOc1ccc(/C=N/Nc2cc(N3CCOCC3)ncn2)c(O)c1 was read as Mdm2-MdmX inh 73*, Calb FLC 14, T cruzi repl 3, CSC inhib 98*, Beta apoptosis 91*, SKKanGAS inh -10, Mdm2 MdmX conf 81* and Full FLuc ctr 24.
Cc1c(C(=O)NCCCN2CCCC2=O)oc2ccc(S(=O)(=O)N3CCOCC3)cc12 was read as Mdm2-MdmX inh 1, CSC inhib -13 and Beta apoptosis -6.
Screening O=C(Nc1cccc(F)c1)/C(=C\c1ccco1)NC(=O)c1ccco1 returned Mdm2-MdmX inh -16, T cruzi repl 11, CSC inhib -10, Beta apoptosis -8 and SKKanGAS inh -2.
CC(CCc1ccccc1)NC(=O)COC(=O)c1ccc([N+](=O)[O-])cc1 (stereo not drawn) was read as Mdm2-MdmX inh -24, Calb FLC -10, T cruzi repl -3, CSC inhib -8, Beta apoptosis 3 and SKKanGAS inh 1.
`COc1ccccc1N1CCN(C(=O)c2ccc3c(Cl)c4c(nc3c2)CCCC4)CC1` gave Mdm2-MdmX inh 64*, Calb FLC -1, T cruzi repl -29, CSC inhib 15, Beta apoptosis -2, SKKanGAS inh 25 and Mdm2 MdmX conf 20.
For CCC(NC(=O)c1ccc(C#CC2(O)CCCCC2)cc1)C(=O)O (stereo not drawn) the results were Mdm2-MdmX inh 1, Calb FLC 3, T cruzi repl -24, CSC inhib 0, Beta apoptosis -2 and SKKanGAS inh -5.
For C=CCNC(=O)C1CC(=O)N(c2ccc(OCC(=O)Nc3cccc(OC)c3)cc2)C1 (stereo not drawn) the results were Mdm2-MdmX inh 3, Calb FLC 12, T cruzi repl -7, CSC inhib -3, Beta apoptosis 4 and SKKanGAS inh 4.
COc1ccc(NC(=O)C/C(C)=N/NC(=O)c2ccco2)c([N+](=O)[O-])c1 was read as Mdm2-MdmX inh 6, Calb FLC 7, T cruzi repl -9, CSC inhib -5, Beta apoptosis 2 and SKKanGAS inh -1.
Screening COc1ccc(CNC(=S)NC2CCCC2)cc1 returned Mdm2-MdmX inh 6, Calb FLC -2, T cruzi repl -10, CSC inhib 17, Beta apoptosis -1 and SKKanGAS inh 2.

Assay outcomes (PubChem BioAssay)
